Experimental data pooled from the literature.
SIRT6: NAD-dependent protein deacylase sirtuin-6 (SIRT6, Homo sapiens, UniProt Q8N6T7)
PBK: Lymphokine-activated killer T-cell-originated protein kinase (PBK, Homo sapiens, UniProt Q96KB5)
VRK1: Serine/threonine-protein kinase VRK1 (VRK1, Homo sapiens, UniProt Q99986)
BRD7: Bromodomain-containing protein 7 (BRD7, Homo sapiens, UniProt Q9NPI1)

SMILES	target	assay	setting	measurement	value
Nc1nonc1-n1cc(C(=O)N/N=C/c2ccc(F)cc2)nn1	SIRT6	enzyme activity, inhibitor, fluorescence	100 µM	remaining activity	43%
CCCOc1ccc(OC)c(F)c1C(=O)c1ccc(C(=O)N[C@@H]2CNC[C@H]2NC(=O)c2ccc3[nH]ncc3c2)cc1	Angiopoietin-1 receptor (TEK, Homo sapiens, UniProt Q02763, Y897S)	enzyme activity, inhibitor	10 µM	remaining activity	47%
Cn1c2c(c3ccc(Cl)c(Cl)c31)C(C#N)C(C)(C)NC2=O (centres unmarked)	PBK	thermal stability, DSF	10 µM	ΔTm	-0.6 °C
CC/C(=N\NC(=O)NCc1cccc(O)c1)c1ccc(O)c(C)c1O	ALK tyrosine kinase receptor (ALK, Homo sapiens, UniProt Q9UM73)	enzyme activity, inhibitor	0.1 µM	inhibition	1%
Cn1c2c(c3ccc(Cl)c(Cl)c31)C(C#N)C1(CCCC1)NC2=O (centres unmarked)	PBK	thermal stability, DSF	10 µM	ΔTm	0 °C
NC(=O)c1ccc(C(=O)NOCc2ccc3nccnc3c2)cc1	SIRT6	enzyme activity, inhibitor, fluorescence	100 µM	inhibition	61.4%
Cc1ccc(C(=O)NCc2ccsc2)cc1C#Cc1cn(C(C)C)c2ncnc(N)c12	[Pyruvate dehydrogenase (acetyl-transferring)] kinase isozyme 4, mitochondrial (PDK4, Homo sapiens, UniProt Q16654)	enzyme activity, inhibitor	1 µM	activity vs control	119%
NC(=O)c1ccc(C(=O)NOCc2ccc(C(F)(F)F)cc2)cc1	SIRT6	enzyme activity, inhibitor, fluorescence	100 µM	inhibition	87%
CCN1CCC2(CC1)NC(=O)c1c(c3ccc(Cl)c(Cl)c3n1C)C2C#N (racemic)	VRK1	thermal stability, DSF	10 µM	ΔTm	-0.4 °C
NC(=O)c1ccc(C(=O)NOCc2ccc(C(F)(F)F)c(Cl)c2)cc1	SIRT6	enzyme activity, inhibitor, fluorescence	100 µM	inhibition	90.4%
Nc1ncnc2occ(-c3ccc(NC(=O)Nc4cc(C(F)(F)F)ccc4F)cc3)c12	Serine/threonine-protein kinase TNNI3K (TNNI3K, Homo sapiens, UniProt Q59H18)	cell-free assay	20 µM	remaining signal	1.5%
Nc1nonc1-n1cc(C(=O)N/N=C/c2ccc(C(F)(F)F)cc2C(F)(F)F)nn1	SIRT6	enzyme activity, inhibitor, fluorescence	100 µM	remaining activity	32.5%
NC(=O)c1ccc(C(=O)NOCc2cccc(F)c2)cc1	SIRT6	enzyme activity, inhibitor, fluorescence	100 µM	inhibition	74.1%
CC1(C)NC(=O)c2[nH]c3c(Cl)c(Cl)ccc3c2C1C#N (centres unmarked)	VRK1	thermal stability, DSF	10 µM	ΔTm	0.2 °C
C[S+]([O-])c1ccc(-c2nc(-c3ccncc3)c(-c3ccc(F)cc3)[nH]2)cc1 (centres unmarked)	BRD7	thermal stability, DSF	10 µM	ΔTm	0.34 °C
Cc1ccc(C(=O)Nc2ccc(CN3CCN(C)CC3)c(C(F)(F)F)c2)cc1C#Cc1cnc2cccnn12	Mitogen-activated protein kinase 6 (MAPK6, Homo sapiens, UniProt Q16659)	enzyme activity, inhibitor	23.5 nM	remaining activity	100%

SMILES	target	assay	setting	measurement	value
COc1cccc(CONC(=O)c2ccc(C(N)=O)cc2)c1	SIRT6	enzyme activity, inhibitor, fluorescence	100 µM	inhibition	75.4%
CCC1(CC)NC(=O)c2c(c3ccc(Cl)c(Cl)c3n2C)C1C#N (centres unmarked)	PBK	thermal stability, DSF	10 µM	ΔTm	0 °C
Nc1nonc1-n1cc(C(=O)N/N=C/c2ccccc2)nn1	SIRT6	enzyme activity, inhibitor, fluorescence	100 µM	remaining activity	38.9%
NC(=O)c1ccc(C(=O)NOCc2ccc(Sc3ccc(F)cc3)c(C(F)(F)F)c2)cc1	SIRT6	enzyme activity, inhibitor, fluorescence	100 µM	inhibition	90.2%
Cc1cc(NC(=O)c2cccc3cc(-c4cccc5[nH]nc(N)c45)ccc23)ccc1F	Angiopoietin-1 receptor (TEK, Homo sapiens, UniProt Q02763)	enzyme activity, inhibitor	0.1 µM	activity vs control	96%
NC(=O)c1ccc(C(=O)NOCc2cccc(Br)c2)cc1	SIRT6	enzyme activity, inhibitor, fluorescence	100 µM	inhibition	82.3%
Nc1nonc1-n1cc(C(=O)N/N=C/c2cccnc2)nn1	SIRT6	enzyme activity, inhibitor, fluorescence	100 µM	remaining activity	26%
NCCc1ccc(C(=O)NOCc2ccc(C(F)(F)F)cc2)cc1	SIRT6	enzyme activity, inhibitor, fluorescence	100 µM	inhibition	88.4%
Nc1nonc1-n1cc(C(=O)N/N=C/c2ccc(O)cc2)nn1	SIRT6	enzyme activity, inhibitor, fluorescence	100 µM	remaining activity	34.5%
Cc1cnc(NC2CCOCC2)nc1-n1cnc(C(=O)NC(CN)c2cc(F)cc(Cl)c2)c1 (centres unmarked)	Angiopoietin-1 receptor (TEK, Homo sapiens, UniProt Q02763, R849W)	enzyme activity, inhibitor, radiometric	1 µM	remaining activity	100%
Cn1c2c(c3ccc(Cl)c(Cl)c31)C(C#N)C1(CCOCC1)NC2=O (centres unmarked)	PBK	thermal stability, DSF	10 µM	ΔTm	-0.4 °C
Nc1nonc1-n1cc(C(=O)N/N=C/c2ccc([N+](=O)[O-])cc2O)nn1	SIRT6	enzyme activity, inhibitor, fluorescence	100 µM	remaining activity	20.6%
N#CC1c2c([nH]c3c(Cl)c(Cl)ccc23)C(=O)NC12CCCCC2 (racemic)	PBK	thermal stability, DSF	10 µM	ΔTm	0.8 °C
Nc1nonc1-n1cc(C(=O)N/N=C/c2ccc(C(F)(F)F)cc2[N+](=O)[O-])nn1	SIRT6	enzyme activity, inhibitor, fluorescence	100 µM	remaining activity	24.9%
Cc1cnc(Nc2ccc(OCCN3CCCC3)cc2)nc1Nc1cccc(S(=O)(=O)NC(C)(C)C)c1	BRD7	thermal stability, DSF	10 µM	ΔTm	0.22 °C
Cn1c2c(c3ccccc31)C(C#N)C(C)(C)NC2=O (centres unmarked)	VRK1	thermal stability, DSF	10 µM	ΔTm	-0.1 °C
